From ChEMBL document CHEMBL1126169, “8-Polycycloalkyl-1,3-dipropylxanthines as potent and selective antagonists for A1-adenosine receptors” (J Med Chem, 1992)

Assays:
Adenosine receptor A1 [1] = target: T1, Adenosine receptor A1 (Cavia porcellus, UniProt P47745); assay: Inhibition of N6-[3H]cyclohexyladenosine binding to guinea pig forebrain membrane Adenosine A1 receptor
T1 sequence (P47745 whole entry): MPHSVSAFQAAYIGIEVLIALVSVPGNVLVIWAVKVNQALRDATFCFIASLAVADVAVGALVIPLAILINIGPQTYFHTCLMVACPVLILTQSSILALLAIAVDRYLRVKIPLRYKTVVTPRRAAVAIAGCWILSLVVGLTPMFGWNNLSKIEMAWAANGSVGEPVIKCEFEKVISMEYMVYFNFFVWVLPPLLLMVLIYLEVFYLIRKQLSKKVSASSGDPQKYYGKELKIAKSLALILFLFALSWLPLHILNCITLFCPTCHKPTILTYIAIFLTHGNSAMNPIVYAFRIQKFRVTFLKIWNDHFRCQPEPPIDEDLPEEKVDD

Adenosine A2 receptor [2] = target: T2, Adenosine A2 receptor (Rattus norvegicus, UniProt P29276+P30543); assay: Binding affinity against Adenosine A2 receptor using N-[3H]-ethyladenosin-5''-uronamide in rat striatal membranes; type: cell membranes, Striatum, Membrane
Adenosine receptor A1 [3] = target: T1, Adenosine receptor A1; assay: Binding affinity against adenosine A1 receptor using N6-[3H]cyclohexyladenosine as radioligand in guinea pig forebrain membranes; type: cell membranes, Brain membranes
Adenosine A2 receptor [4] = target: T2, Adenosine A2 receptor; assay: Binding affinity against adenosine A2 receptor using N-[3H]-ethyladenosin-5''-uronamide as radioligand in rat striatal membranes.; type: cell membranes
[5] = target: Adenosine receptor A1 (Rattus norvegicus) (UniProt P25099); assay: Binding affinity against adenosine A1 receptor using N6-[3H]cyclohexyladenosine as radioligand in rat brain membranes
Adenosine receptor A1 [6] = target: T1, Adenosine receptor A1; assay: Binding affinity against Adenosine A1 receptor using N6-[3H]cyclohexyladenosine in guinea pig forebrain membranes; type: cell membranes, Brain membranes
Outline: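 Guinea pig forebrain membranes in 50 mM Tris-HCl pH 7.7, pretreated with adenosine deaminase (2.0 units/mL, 30 min, 37 °C), 10 mg tissue per tube. Incubated with 1.1 nM [3H]cyclohexyladenosine, final DMSO <0.9%, for 90 min at 25 °C, then GF/C filtration and scintillation counting. Nonspecific binding defined with 10 µM R-PIA.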

Adenosine receptor A1 [7] = target: T3, Adenosine receptor A1 (Rattus norvegicus, UniProt P25099); assay: Binding affinity against Adenosine A1 receptor using N6-[3H]cyclohexyladenosine in rat brain membranes; type: cell membranes
T3 sequence (P25099 whole entry): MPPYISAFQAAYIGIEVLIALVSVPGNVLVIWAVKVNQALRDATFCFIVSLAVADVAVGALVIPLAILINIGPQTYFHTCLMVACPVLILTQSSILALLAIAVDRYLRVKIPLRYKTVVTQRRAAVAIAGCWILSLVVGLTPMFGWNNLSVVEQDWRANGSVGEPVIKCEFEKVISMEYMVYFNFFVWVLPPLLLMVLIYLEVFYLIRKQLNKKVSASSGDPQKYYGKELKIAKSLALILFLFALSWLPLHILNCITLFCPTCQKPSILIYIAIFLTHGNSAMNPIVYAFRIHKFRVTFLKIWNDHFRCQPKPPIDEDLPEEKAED
Outline: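 Rat forebrain membranes were prepared like the guinea pig tissue. Tissue was homogenized in ice-cold 50 mM Tris-HCl pH 7.7, centrifuged at 50000g and washed. It was treated with ADA (2.0 units/mL) for 30 min at 37 °C, then used at 10 mg tissue/mL. Duplicate curves used five or more concentrations; IC50 from logit-log plots was converted to Ki by Cheng-Prusoff.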

Adenosine receptor A1 [8] = target: T1, Adenosine receptor A1; assay: Binding affinity against Adenosine A1 receptor using N6-[3H]cyclohexyladenosine in guinea pig membranes; type: cell membranes
[9] = Inhibitory activity against adenylate cyclase using (R)-N6-(2-[3H]-phenyl-1-methylethyladenosine as radioligand in rat adipocytes; type: cell-based
[10] = Binding affinity against adenylate cyclase using N-[3H]-ethyl adenosine-5-uronamide as radioligand in human platelet membranes; type: cell membranes

CCCn1c(=O)[nH]c(=O)c2[nH]c(C34CC5CC(CC3C5)C4)nc21
Ki (Adenosine receptor A1 [1]): 370 nM
Ki (Adenosine A2 receptor [2]): > 100000 nM

CCCn1c(=O)c2nc([C@@H]3CC4CCC3C4)[nH]c2n(CCC)c1=O (some centres not stated)
Ki (Adenosine receptor A1 [3]): 3.8 nM
Ki (Adenosine A2 receptor [4]): 440 nM

Cn1c(=O)c2[nH]c(C34CC5CC(CC3C5)C4)nc2n(C)c1=O
Ki (Adenosine receptor A1 [3]): 41 nM

CC[C@@H](C)Nc1ncnc2c1ncn2[C@@H]1O[C@H](CO)[C@@H](O)[C@H]1O
Ki (Adenosine receptor A1 [1]): 1.3 nM

CC1(Nc2ncnc3c2ncn3C2O[C@H](CO)[C@@H](O)[C@H]2O)CCCCC1 (some centres not stated)
Ki [5]: 70 nM

CC[C@H](C)Nc1ncnc2c1ncn2C1O[C@H](CO)[C@@H](O)[C@H]1O (single isomer, unassigned)
Ki (Adenosine receptor A1 [1]): 0.8 nM

CCCn1c(=O)c2nc(CC34C[C@H]5C[C@@H](C3)C[C@@H](C4)C5)[nH]c2n(CCC)c1=O
Ki (Adenosine receptor A1 [3]): 880 nM
Ki (Adenosine A2 receptor [4]): > 100000 nM

CCCn1c(=O)c2nc(-c3cccs3)[nH]c2n(CCC)c1=O
Ki (Adenosine receptor A1 [3]): 210 nM
Ki (Adenosine A2 receptor [4]): 1900 nM

CCCn1c(=O)c2nc(C3c4ccccc4-c4ccccc43)[nH]c2n(CCC)c1=O
Ki (Adenosine receptor A1 [6]): 2900 nM
Ki (Adenosine A2 receptor [2]): > 100000 nM

CCCn1c(=O)c2nc(C3C(C)(C)CCC3(C)C)[nH]c2n(CCC)c1=O
Ki (Adenosine A2 receptor [4]): > 100000 nM

CCCn1c(=O)c2nc(-c3cnsn3)[nH]c2n(CCC)c1=O
Ki (Adenosine A2 receptor [4]): > 10000 nM

CCC(C)(C)Nc1ncnc2c1ncn2C1O[C@H](CO)[C@@H](O)[C@H]1O (some centres not stated)
Ki (Adenosine receptor A1 [1]): 16 nM

CCCn1c(=O)c2nc(C3CC4CCC3C4)[nH]c2n(CCC)c1=O (configuration not stated)
Ki (Adenosine receptor A1 [1]): 4.4 nM

CCCn1c(=O)c2[nH]c(C[C@H]3CC4CCC3C4)nc2n(CCC)c1=O (some centres not stated)
Ki (Adenosine receptor A1 [3]): 80 nM

CCCn1c(=O)c2nc(C(C)(O)CC)[nH]c2n(CCC)c1=O (configuration not stated)
Ki (Adenosine receptor A1 [3]): 240 nM
Ki (Adenosine A2 receptor [4]): 21000 nM

CCCn1c(=O)c2nc(CC3CC3)[nH]c2n(CCC)c1=O
Ki (Adenosine receptor A1 [3]): 120 nM
Ki (Adenosine A2 receptor [4]): 1200 nM

CCCn1c(=O)c2nc(-c3cc4ccccc4s3)[nH]c2n(CCC)c1=O
Ki (Adenosine receptor A1 [3]): > 100000 nM
Ki (Adenosine A2 receptor [4]): > 100000 nM

CCCn1c(=O)c2nc(-c3cc4ccccc4o3)[nH]c2n(CCC)c1=O
Ki (Adenosine receptor A1 [3]): > 10000 nM
Ki (Adenosine A2 receptor [4]): 1200 nM

CCCn1c(=O)c2nc([C@H]3CC4C=CC3C4)[nH]c2n(CCC)c1=O (some centres not stated)
Ki (Adenosine receptor A1 [3]): 3.4 nM
Ki (Adenosine A2 receptor [4]): 210 nM

CCCn1c(=O)c2nc(C(C)(C)CC)[nH]c2n(CCC)c1=O
Ki (Adenosine receptor A1 [3]): 23 nM
Ki (Adenosine A2 receptor [4]): 1000 nM

CCCn1c(=O)c2nc(-c3nn[nH]n3)[nH]c2n(CCC)c1=O
Ki (Adenosine receptor A1 [3]): > 10000 nM
Ki (Adenosine A2 receptor [4]): > 100000 nM

CCCCn1c(=O)c2nc(C34CC5CC(CC3C5)C4)[nH]c2n(CCCC)c1=O
Ki (Adenosine receptor A1 [3]): 10 nM

CCCn1c(=O)c2nc(C(O)(CC)CC)[nH]c2n(CCC)c1=O
Ki (Adenosine receptor A1 [3]): 170 nM
Ki (Adenosine A2 receptor [4]): 12000 nM

CC(C)(C)Nc1ncnc2c1ncn2C1O[C@H](CO)[C@@H](O)[C@H]1O (some centres not stated)
Ki (Adenosine receptor A1 [3]): 20 nM

OC[C@H]1O[C@@H](n2cnc3c(NC4CC5CCC4C5)ncnc32)[C@H](O)[C@@H]1O (some centres not stated)
Ki (Adenosine receptor A1 [7]): 0.91 nM
Ki (Adenosine receptor A1 [1]): 0.7 nM

Cn1c(=O)c2c(ncn2C)n(C)c1=O [CAFFEINE]
Ki (Adenosine receptor A1 [3]): 100000 nM

CCCn1c(=O)c2nc(C3Cc4ccccc4C3)[nH]c2n(CCC)c1=O
Ki (Adenosine receptor A1 [3]): 220 nM
Ki (Adenosine A2 receptor [4]): 1700 nM

CCCn1c(=O)c2nc(-c3cc4ccccc4n3C)[nH]c2n(CCC)c1=O
Ki (Adenosine receptor A1 [3]): > 100000 nM
Ki (Adenosine A2 receptor [4]): > 100000 nM

CC(C)(C)CNc1ncnc2c1ncn2C1O[C@H](CO)[C@@H](O)[C@H]1O (some centres not stated)
Ki (Adenosine receptor A1 [3]): 17 nM

CCCn1c(=O)c2nc(C3(C)CCCCC3)[nH]c2n(CCC)c1=O
Ki (Adenosine receptor A1 [3]): 11 nM
Ki (Adenosine A2 receptor [4]): 1200 nM

CCCn1c(=O)c2nc(-c3csc(C)n3)[nH]c2n(CCC)c1=O
Ki (Adenosine receptor A1 [3]): 410 nM
Ki (Adenosine A2 receptor [4]): 2300 nM

OC[C@H]1OC(n2cnc3c(NCC4CC4)ncnc32)[C@H](O)[C@@H]1O (some centres not stated)
Ki [5]: 0.75 nM

CCCn1c(=O)c2nc([C@@H]3CC4C=CC3C4)[nH]c2n(CCC)c1=O (some centres not stated)
Ki (Adenosine receptor A1 [3]): 4.3 nM
Ki (Adenosine A2 receptor [4]): 480 nM

CCCn1c(=O)c2nc(-c3ccco3)[nH]c2n(CCC)c1=O
Ki (Adenosine receptor A1 [3]): 560 nM
Ki (Adenosine A2 receptor [4]): 530 nM

CC(C)Cn1c(=O)n(C)c(=O)c2[nH]c(C34CC5CC(CC3C5)C4)nc21
Ki (Adenosine receptor A1 [1]): 15 nM

CCCn1c(=O)c2nc(C3CCC4CCCC43)[nH]c2n(CCC)c1=O (configuration not stated)
Ki (Adenosine receptor A1 [1]): 5.6 nM
Ki (Adenosine A2 receptor [2]): 560 nM
Ki (Adenosine receptor A1 [3]): 3.5 nM
Ki (Adenosine A2 receptor [4]): 330 nM

CCCn1c(=O)c2nc[nH]c2n(CCC)c1=O
Ki (Adenosine receptor A1 [1]): 1400 nM
Ki (Adenosine receptor A1 [8]): 1000 nM
Kb [9]: 940 nM

CCC(CC)Nc1ncnc2c1ncn2C1O[C@H](CO)[C@@H](O)[C@H]1O (some centres not stated)
Ki [5]: 0.75 nM

CCCn1c(=O)c2nc(-c3cc(S(=O)(=O)[O-])co3)[nH]c2n(CCC)c1=O.[K+]
Ki (Adenosine receptor A1 [6]): > 10000 nM
Ki (Adenosine A2 receptor [2]): > 10000 nM

CC(C)Nc1ncnc2c1ncn2[C@@H]1O[C@H](CO)[C@@H](O)[C@H]1O
Ki (Adenosine receptor A1 [3]): 1.9 nM

CCCn1c(=O)c2nc(-c3cccn3C)[nH]c2n(CCC)c1=O
Ki (Adenosine receptor A1 [3]): 140 nM
Ki (Adenosine A2 receptor [4]): 6000 nM

Cn1c(=O)c2[nH]cnc2n(C)c1=O
Kb [10]: 5700 nM
Kb [9]: 4800 nM

CCCn1c(=O)c2[nH]c(C34C[C@H]5C[C@@H](C3)C[C@@H](C4)C5)nc2n(CCC)c1=O
Ki (Adenosine receptor A1 [3]): 13 nM

CCCn1c(=O)c2nc(CC(C)(C)C)[nH]c2n(CCC)c1=O
Ki (Adenosine receptor A1 [3]): 49 nM
Ki (Adenosine A2 receptor [4]): 6000 nM

CCCn1c(=O)c2nc(C(C)(C)C)[nH]c2n(CCC)c1=O
Ki (Adenosine receptor A1 [3]): 31 nM
Ki (Adenosine A2 receptor [4]): 2300 nM

OC[C@H]1OC(n2cnc3c(NC45C[C@H]6C[C@@H](C4)C[C@@H](C5)C6)ncnc32)[C@H](O)[C@@H]1O (some centres not stated)
Ki (Adenosine receptor A1 [3]): 73 nM

CCCn1c(=O)c2nc(-c3cnns3)[nH]c2n(CCC)c1=O
Ki (Adenosine receptor A1 [6]): 4400 nM
Ki (Adenosine A2 receptor [2]): > 10000 nM

CCCn1c(=O)c2nc(C(C)(C)CCC)[nH]c2n(CCC)c1=O
Ki (Adenosine receptor A1 [3]): 25 nM
Ki (Adenosine A2 receptor [4]): 2200 nM

OC[C@H]1OC(n2cnc3c(NC(C4CC4)C4CC4)ncnc32)[C@H](O)[C@@H]1O (some centres not stated)
Ki (Adenosine receptor A1 [1]): 0.75 nM

CCCC(CCC)Nc1ncnc2c1ncn2C1O[C@H](CO)[C@@H](O)[C@H]1O (some centres not stated)
Ki (Adenosine receptor A1 [3]): 3.3 nM
